Published values pooled from the literature.
Each line is one published result; the experiments were not run side by side.
Cell line: PC-3
Read-out: cell growth or viability

SMILES	test	conditions	measurement	result
COc1cccc(NC(=O)CN2C(=O)/C(=C/c3ccco3)SC2=S)c1	MTT	10 µM	inhibition	8.63%
COc1ccc(C(=O)/C=C/c2cccc(Cl)c2Cl)cc1S(N)(=O)=O	SRB	48 h	GI50	4.5 µM
COc1ccccc1/C=C1\SC(=S)N(CC(=O)Nc2ccccc2)C1=O	MTT	10 µM	inhibition	29%
COc1cc2ncnc(Nc3ccc(F)c(Cl)c3)c2cc1NC(=O)N/N=C/c1cccn1CCN1CCCCC1	MTT	72 h	IC50	2.24 µM
C/C=C/C(=O)Nc1ccc(CCn2cc(C[C@@]3(O)C[C@@H]4c5cc(OCc6cc(C)cc(C)c6)c(OCc6cc(C)cc(C)c6)cc5CCN4[C@@H](C)C3)nn2)cc1	MTT	–	IC50	0.273 µM
O=C(N/N=C/CN1CCCC1)Nc1cc2c(Nc3ccc(F)c(Cl)c3)ncnc2cc1O[C@H]1CCOC1	MTT	72 h	IC50	3.89 µM
CSc1cccc(NC(=O)C2CCCN(C(=O)c3cc(C(F)(F)F)cc(C(F)(F)F)c3)C2)c1 (stereo not shown)	WST-1	100 µM	inhibition	0%
O=C(CN1C(=O)/C(=C/c2ccc(C(F)(F)F)cc2)SC1=S)Nc1ccccc1	MTT	10 µM	inhibition	32.1%
COc1ccc(C(=O)/C=C/c2ccc3ccccc3c2)cc1S(N)(=O)=O	SRB	48 h	GI50	1.8 µM
O=C(Nc1cccc(Oc2nccc(C(F)(F)F)c2Cl)c1)C1CCCN(C(=O)c2cc(C(F)(F)F)cc(C(F)(F)F)c2)C1 (stereo not shown)	WST-1	100 µM	inhibition	0%
C#CC[C@]1(O)C[C@@H]2c3cc(OCc4cc(C)cc(C)c4)c(OCc4cc(C)cc(C)c4)cc3CCN2[C@@H](C)C1	MTT	–	IC50	0.523 µM
O=C(CN1C(=O)/C(=C/c2cccc(Cl)c2)SC1=S)Nc1ccccc1	MTT	10 µM	inhibition	21%
COc1cc2ncnc(Nc3ccc(F)c(Cl)c3)c2cc1NC(=O)N/N=C/CN1CCCC1	MTT	72 h	IC50	2.55 µM
Cc1c(OCC(F)(F)F)ccnc1COc1ccc(NC(=O)Nc2cccc(C(F)(F)F)c2)cc1	MTT	72 h	IC50	> 100 µM
COc1cccc(/C=C2\SC(=S)N(CC(=O)Nc3ccccc3)C2=O)c1	MTT	10 µM	inhibition	10.6%
Cc1c(OCC(F)(F)F)ccnc1COc1ccc(NC(=O)Nc2ccc(Cl)c(C(F)(F)F)c2)cc1	MTT	72 h	IC50	54.2 µM
COc1cc2ncnc(Nc3ccc(F)c(Cl)c3)c2cc1NC(=O)N/N=C/c1cccn1CCCN1CCOCC1	MTT	72 h	IC50	0.05 µM
COc1ccc(C(=O)/C=C/c2cccc3ccccc23)cc1S(N)(=O)=O	SRB	48 h	GI50	2.3 µM
O=C(Nc1cccc(N2CCCC2=O)c1)C1CCCN(C(=O)c2cc(C(F)(F)F)cc(C(F)(F)F)c2)C1 (stereo not shown)	WST-1	100 µM	inhibition	0%
